Assay outcomes from PubChem BioAssay.
Most compounds without a hit are left out; they make up all but 3.1% or so of the library.
SENP8 block-1 – SENP8 (human) protease inhibition | actives 0.64% (n = 360,000) | Q96LD8 | recombinant SENP8, Nedd8 substrate fluorescence | inhibition, % at 20 µM; in the data active = inhibition mostly above about 40%, no sharp cut-off; inactive = mostly below about 27%
Target sequence (Q96LD8 whole entry, looked up): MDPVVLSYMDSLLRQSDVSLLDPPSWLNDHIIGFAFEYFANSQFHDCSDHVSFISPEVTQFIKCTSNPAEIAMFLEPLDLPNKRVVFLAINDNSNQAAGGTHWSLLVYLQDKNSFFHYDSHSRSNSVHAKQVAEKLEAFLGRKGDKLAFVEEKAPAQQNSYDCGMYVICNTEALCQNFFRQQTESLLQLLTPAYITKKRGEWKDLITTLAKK
SENP6 block – inhibitors of human SENP6 protease; Recombinant SENP6 catalytic domain, aminoluciferin luminescence; Q9GZR1; actives 1.8% (n = 330,000); inhibition, % at 10 µM;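 active = inhibition above about 50% at the single tested dose, limit read from the data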;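 note: plate controls were DMSO wells with enzyme for no effect and DMSO wells lacking enzyme for full effect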
SENP7 inh – inhibitors of human SENP7 protease; Q9BQF6; recombinant SENP7, Z-RLRGG-aminoluciferin luminescence, 40 min; inhibition, % at 5 µM; actives 1.5% (n = 330,000); AID 434973;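 active = inhibition above about 50% at the single test dose, limit read from the data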;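 note: plate controls were DMSO with enzyme for no effect and no enzyme buffer wells for full effect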
SENP8 block-2 – inhibitors of human SENP8 protease | purified SENP8, Z-RLRGG-aminoluciferin cleavage, luminescence | inhibition, % at 10 µM | actives 1.2% (n = 330,000); in the data active = inhibition above about 50%
Apaf1 inhib – blocks human Apaf-1 apoptosome activity; O14727; reconstituted apoptosome caspase-3 activity, DEVD-Rh110 fluorescence; inhibition, % at 20 µM; actives 0.71% (n = 330,000); AID 489030; active = inhibition of at least 40% at 20 µM;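 note: plate controls were DMSO wells for no effect and DEVD-CHO caspase inhibitor wells for full effect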
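Material: reconstituted apoptosome with Apaf-1, cytochrome c, caspase-9, procaspase-3, dATP / Buffer or medium: pH 7.5 Hepes buffer with CHAPS, BSA, DTT / Also added: cytochrome c with DEVD-Rh110 / Schedule: compound with Apaf-1, dATP, procaspase-3 30 min, then 50 min reaction, room temperature / Technique: rhodamine 110 fluorescence at Ex 480/Em 540 nm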
UBC13 polyUb – inhibitors of human UBC13 polyubiquitin chain formation; inhibition, % at 20 µM; actives 0.47% (n = 330,000); P61088; AID 485273; TR-FRET; in the data active = inhibition above about 45%, passing the limit was not always enough
Target sequence (P61088 whole entry, looked up): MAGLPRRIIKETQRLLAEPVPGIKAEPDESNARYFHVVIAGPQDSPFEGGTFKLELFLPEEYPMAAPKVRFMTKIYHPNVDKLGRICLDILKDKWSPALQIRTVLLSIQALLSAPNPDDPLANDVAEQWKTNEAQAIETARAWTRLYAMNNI
SENP8 conf – confirmation of human SENP8 protease inhibitors; shares compounds with SENP7 inh; Recombinant SENP8, Z-RLRGG-aminoluciferin luminescence, 60 min; inhibition, % at 12.5 µM; actives 40% (n = 6,200); AID 488912;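 active = mean inhibition across replicates above about 50%, limit read from the data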
SENP6 confirm – confirmation of human SENP6 protease inhibitors; recombinant SENP6, Z-RLRGG-aminoluciferin luminescence; inhibition, % at 12.5 µM; AID 488915; shares compounds with SENP7 inh; actives 58% (n = 6,200)
SENP7 confirm – confirmation of human SENP7 protease inhibitors | recombinant SENP7, Z-RLRGG-aminoluciferin luminescence, 40 min | AID 488917 | inhibition, % at 12.5 µM | shares compounds with SENP7 inh | actives 69% (n = 6,200)
Casp3 SENP sel – inhibits human caspase-3 in SENP selectivity test; inhibition, % at 12.5 µM; actives 60% (n = 6,200); purified caspase-3, Z-DEVD-aminoluciferin luminescence, 60 min; AID 488918; shares compounds with SENP7 inh;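 active = mean inhibition above about 50%, limit read from the data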;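 note: plate controls were enzyme with DMSO for no effect and wells without caspase-3 for full effect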
Target sequence (P42574 28-227 limits assumed): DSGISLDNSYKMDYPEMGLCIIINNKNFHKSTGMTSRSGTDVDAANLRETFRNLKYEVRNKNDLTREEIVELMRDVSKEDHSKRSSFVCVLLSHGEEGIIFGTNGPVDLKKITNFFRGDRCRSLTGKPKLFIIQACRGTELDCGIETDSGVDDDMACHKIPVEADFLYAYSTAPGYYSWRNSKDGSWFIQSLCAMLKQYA
Luc interf – interferes with luciferase luminescence in SENP counter-screen. shares compounds with SENP7 inh. Pre-incubated SENP8/Z-RLRGG-aminoluciferin, luciferase luminescence interference. inhibition, % at 12.5 µM. actives 39% (n = 6,200). AID 488919;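 active = mean inhibition above about 50% when retested at one dose, limit read from the data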;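 note: plate controls were DMSO wells with completed reaction for no effect and substrate without enzyme for full effect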
Active calls of the source: *; i = inactive; · = no result given.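 Rule for the calls, unless noted: active = mean inhibition above about 50% in the one-dose retest (limit read from the data); inactive = the rest.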

SMILES	SENP8 block-1	SENP6 block	SENP7 inh	SENP8 block-2	Apaf1 inhib	UBC13 polyUb	SENP8 conf	SENP6 confirm	SENP7 confirm	Casp3 SENP sel	Luc interf
CC1(C(=O)Nc2ccc(Cl)c(C(F)(F)F)c2)Cc2c(-c3ccc4c(c3)OCO4)ccnc2O1 (stereo not drawn)	-73	·	·	·	·	·	·	·	·	·	·
CCN(CC)S(=O)(=O)c1ccc(N=Nc2cc(C)cc(Br)c2O)cc1	34	-6	-10	-2	-8	-39	·	·	·	·	·
Cc1ccc(NC2=Nc3ccccc3CS2)cc1	27	83*	92*	75*	13	0	50	83*	95*	85*	6
CC(C)c1ccc(Nc2ncccc2C(=O)O)cc1	10	95*	98*	95*	0	0	6	6	10	3	4
COc1ccc(N2CSC(=S)N(c3ccc(OC)cc3)C2)cc1	11	·	·	·	·	·	·	·	·	·	·
CCOC(=O)c1c(C)[nH]c(C=Nc2ccc(OC)cc2)c1O	8	-15	-3	2	2	-30	·	·	·	·	·
CC(=O)Nc1ccc2c(c1)C(=O)c1ccccc1C2=O	18	-14	12	-9	2	-17	·	·	·	·	·
NC(=O)c1ccc(-c2noc(-c3cccc(Cl)c3)n2)cc1	9	6	58*	14	-10	7	-14	-8	8	16	-2
C=CC[C@@H](CC(=O)N(CCO)Cc1ccccc1)C(=O)NC[C@H](OC(=O)[C@@H](CC=C)Cc1ccc(F)cc1)c1ccccc1	16	8	-1	1	24	9	·	·	·	·	·
O=C(Nc1ccc(NC(=O)C2CC2)nc1)c1ccccn1	3	55*	52*	5	6	-13	30	35	61*	70*	23
COc1ccc2cc3cc(C(=O)NCCN4CCN(c5ccccc5F)CC4)oc3nc2c1	i	-14	-1	-7	18	13	·	·	·	·	·
Cc1ccc(C(=O)Nc2ccc3c(c2)OCCO3)cc1	3	73*	82*	72*	-3	1	5	76*	94*	87*	79*
COc1cc(NC(=O)c2ccccn2)cc(OC)c1OC	2	-13	-3	-8	0	-9	·	·	·	·	·
COn1c(-c2ccccc2)nc2ccc(Cl)cc21	-22	54*	23	22	11	-2	39	39	72*	39	44
CCc1nc2ccc(C(=O)NCCCn3ccnc3)cn2c1N(C)CCCc1ccccc1	7	·	·	·	·	·	·	·	·	·	·
CCOc1cc2c(C#N)c(N3CCOCC3)nc(N)c2c(N)n1	-411	13	28	4	11	-1	·	·	·	·	·
O=C(Nc1ccccc1)Nc1ccc2ocnc2c1	-12	31	76*	58*	2	5	4	64*	88*	84*	45
O=C(Nc1cccc(Cl)c1)c1ccc2ncsc2c1	9	57*	62*	49	6	10	60*	60*	86*	51*	68*
Cc1ccc(Cc2c(-c3cccc(Br)c3)nc3cc(C)c(Br)c(C)n23)cc1	-1	·	·	·	·	·	·	·	·	·	·
Cc1cn([C@H]2C[C@H](O)[C@@H](CNCc3ccc(-c4cc(Cl)ccc4C(F)(F)F)o3)O2)c(=O)[nH]c1=O	9	·	·	·	·	·	·	·	·	·	·
C[C@H]1CN([C@@H](C)CO)C(=O)CCCn2cc(nn2)CO[C@@H]1CN(C)C(=O)Nc1ccc2c(c1)OCO2	10	·	·	·	·	·	·	·	·	·	·
COc1cccc(/C=C/c2ccc3cccc(O)c3n2)c1OC	-57	58*	36	42	16	-15	52*	40	89*	52*	30
Cc1[nH]n(C(N)=S)c(=O)c1N=Nc1ccc([N+](=O)[O-])cc1Cl	24	94*	70*	95*	3	-136	81*	95*	98*	79*	13
O=C(NCc1ccccc1Cl)c1csc([C@@H]2C[C@H](O)[C@@H](CO)O2)n1	-3	·	·	·	·	·	·	·	·	·	·
O=C(Nc1ccc(C(=O)N2CCCCC2)cc1)c1cccs1	10	66*	60*	47	0	6	48	47	78*	83*	59*
SMILES	SENP8 block-1	SENP6 block	SENP7 inh	SENP8 block-2	Apaf1 inhib	UBC13 polyUb	SENP8 conf	SENP6 confirm	SENP7 confirm	Casp3 SENP sel	Luc interf
N#Cc1ccc(NC(=O)c2cc(-c3cccs3)on2)cc1	-33	58*	8	2	-21	10	-24	-18	-12	-11	-8
Cc1[nH]n(-c2ccc(Br)cc2)c(=O)c1/C=N/NC(=O)c1ccccc1	-12	18	17	0	16	-29	·	·	·	·	·
O=C(Nc1nccs1)c1ccc2ccccc2n1	0	69*	70*	53*	8	-11	64*	64*	90*	80*	63*
CC(C)CCNC(=O)CCS(=O)(=O)c1cccc2nonc12	23	1	7	5	19	-8	·	·	·	·	·
O=C(Nc1ccc2c(c1)OCO2)c1ccc(COc2ccc3c(c2)CCC3)o1	6	54*	-5	24	9	-1	16	30	37	14	20
Nc1ccc2nc(-c3ccccn3)[nH]c2c1	-406	52*	52*	38	21	7	42	51*	79*	82*	49
C(=Cc1c[nH]c2ccccc12)c1ccc2ccccc2n1	i	·	·	·	·	·	·	·	·	·	·
CCOC(=O)c1sc(NC(=O)c2ccc(C)o2)nc1C	-99	70*	12	64*	-4	6	36	74*	91*	84*	19
O=S(=O)(c1cccc(-c2cn3cc(Cl)ccc3n2)c1)N1CCOCC1	-216	4	-7	-8	-3	-8	·	·	·	·	·
COc1cc(C(=O)Nc2ccc3nc4n(c(=O)c3c2)CCCC4)ccc1Br	14	14	2	6	-10	4	·	·	·	·	·
CC(C)(C)c1ccc(C(=O)N2CCC2(C)C(=O)Nc2cccc(C#N)c2)cc1 (stereo not drawn)	6	·	·	·	·	·	·	·	·	·	·
O=C(Nc1cccc(F)c1)Nc1ccc2c(c1)OCO2	0	93*	96*	85*	0	-2	84*	86*	99*	86*	80*
COC(=O)c1ccc(COc2ccccc2/C=C/C(=O)c2ccc(OCC(=O)O)cc2)cc1	17	55*	5	31	11	-10	16	10	30	27	49
